Experimental data as given in ChEMBL document CHEMBL2016575, “The chemical synthesis of metabolically stabilized 2-OMe-LPA analogues and preliminary studies of their inhibitory activity toward autotaxin” (Bioorg Med Chem Lett, 2012).

Assays:
Autotaxin [1] = molecular target: T1, Autotaxin (Homo sapiens, UniProt Q13822); assay: Inhibition of human recombinant autotaxin expressed in insect Sf9 cells using FS-3 as substrate at 1 uM preincubated for 10 mins prior substrate addition measured up to 60 mins by FRET-based analysis
Autotaxin [2] = molecular target: T1, Autotaxin; assay: Inhibition of human recombinant autotaxin expressed in insect Sf9 cells using FS-3 as substrate preincubated for 10 mins prior substrate addition measured up to 60 mins by FRET-based analysis
[3] = Metabolic stability of the compound assessed as reduction in dephosphorylation at […] after 24 hrs by phosphomolybdate blue assay in presence of bovine intestinal mucosal alkaline phosphatase; type: ADME; details: cattle, isolated protein
In short: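 Substrate incubated with the phosphatase at 37 °C for 24 h. Dephosphorylation is followed by quantifying liberated inorganic phosphate with a modified phosphomolybdate blue assay.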

Structure (SMILES)	inhibition (Autotaxin [1]) [%]	IC50 (Autotaxin [2]) [µM]	Stability [3]
CCCCCCCC/C=C\CCCCCCCC(=O)OCC(COP(=O)(O)S)OC (stereo not given)	77.8	0.356	–
CCCCCCCCCCCCCCCC(=O)OCC(COP(=O)(O)S)OC (stereo not given)	64.7	0.512	–
CCCCCCCCCCCC(=O)OCC(COP(=O)(O)S)OC (stereo not given)	36.7	2.41	–
CCCCCCCCCCCC(=O)OCC(COP(=O)(O)O)OC (stereo not given)	45.5	1.2	–
CCCCCCCCCCCCCCCC(=O)OCC(COP(=O)(O)O)OC (stereo not given)	74.5	0.361	–
CCCCCCCCCCCCCC(=O)OCC(COP(=O)(O)O)OC (stereo not given)	57.7	0.704	–
CCCCCCCC/C=C\CCCCCCCC(=O)OCC(COP(=O)(O)O)OC (stereo not given)	81.3	0.22	Stable
CCCCCCCC/C=C\CCCCCCCC(=O)OC[C@@H](O)COP(=O)(O)O [LYSOPHOSPHATIDIC ACID]	–	–	Unstable
CCCCCCCCCCCCCC(=O)OCC(COP(=O)(O)S)OC (stereo not given)	62.3	0.596	–
CCCCCCCCCCCCCCCCCC(=O)OCC(COP(=O)(O)S)OC (stereo not given)	35.5	2.42	–
CCCCCCCCCCCCCCCCCC(=O)OCC(COP(=O)(O)O)OC (stereo not given)	49.7	1.01	–
CCCCCCCCCCCCCCCCCC(=O)OC[C@@H](O)CC(Br)P(=O)(O)O (stereo not given in full)	86.1	0.17	Stable
